The record followed here is ChEMBL document CHEMBL1156676, “Peptidyl 3-substituted 1-hydroxyureas as isosteric analogues of succinylhydroxamate MMP inhibitors” (Eur J Med Chem, 2008).

Where a SMILES comes first, the peptide text is derived from it. The star is where a group is joined. Cbz = O=C(OCc1ccccc1)* Bounds are passed on as bounds.

Test [1] concerns the target T1, Matrilysin (Homo sapiens, UniProt P09237).
T1 sequence (P09237 whole entry): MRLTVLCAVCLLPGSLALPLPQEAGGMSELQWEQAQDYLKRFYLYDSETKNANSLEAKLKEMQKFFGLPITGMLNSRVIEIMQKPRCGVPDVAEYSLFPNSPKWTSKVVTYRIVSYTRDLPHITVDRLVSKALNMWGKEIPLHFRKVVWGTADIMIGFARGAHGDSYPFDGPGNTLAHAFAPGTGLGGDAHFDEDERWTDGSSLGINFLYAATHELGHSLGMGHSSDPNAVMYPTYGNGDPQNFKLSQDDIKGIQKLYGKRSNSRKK
As to the kind of experiment: Inhibition of human recombinant MMP7. An outline of the steps: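 MMP-7 proenzyme was APMA-activated (1 mM, 1 h, 37 °C), final 2.4 nM. Incubated 4 h at 25 °C with inhibitor at seven concentrations in Tris 50 mM pH 7.5/NaCl 150 mM/CaCl2 10 mM/Brij 35 0.05%/DMSO 1%. Cleavage of Mca-Lys-Pro-Leu-Gly-Leu-Dpa-Ala-Arg-NH2 was followed fluorimetrically (325/400 nm) every 15 s over 20 min, triplicate.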

Test [2] concerns the target Matrix metalloproteinase-9 (Homo sapiens, UniProt P14780). The test can be described thus: Inhibition of human recombinant MMP9. An outline of the steps:
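Pro-MMP-9 activated with APMA 1 mM, 1 h, 37 °C, used at 2.7 nM final. Preincubated 4 h at 25 °C with seven inhibitor concentrations in Tris 50 mM pH 7.5, NaCl 150 mM, CaCl2 10 mM, Brij 35 0.05%, DMSO 1%. Hydrolysis of Mca-Lys-Pro-Leu-Gly-Leu-Dpa-Ala-Arg-NH2 monitored by fluorescence (325/400 nm) every 15 s for 20 min, triplicate.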

Test [3] has as its target 72 kDa type IV collagenase (Homo sapiens, UniProt P08253). The test can be described thus: Inhibition of human recombinant MMP2.
Test [4] concerns the target T2, Interstitial collagenase (Homo sapiens, UniProt P03956).
T2 sequence (P03956 whole entry): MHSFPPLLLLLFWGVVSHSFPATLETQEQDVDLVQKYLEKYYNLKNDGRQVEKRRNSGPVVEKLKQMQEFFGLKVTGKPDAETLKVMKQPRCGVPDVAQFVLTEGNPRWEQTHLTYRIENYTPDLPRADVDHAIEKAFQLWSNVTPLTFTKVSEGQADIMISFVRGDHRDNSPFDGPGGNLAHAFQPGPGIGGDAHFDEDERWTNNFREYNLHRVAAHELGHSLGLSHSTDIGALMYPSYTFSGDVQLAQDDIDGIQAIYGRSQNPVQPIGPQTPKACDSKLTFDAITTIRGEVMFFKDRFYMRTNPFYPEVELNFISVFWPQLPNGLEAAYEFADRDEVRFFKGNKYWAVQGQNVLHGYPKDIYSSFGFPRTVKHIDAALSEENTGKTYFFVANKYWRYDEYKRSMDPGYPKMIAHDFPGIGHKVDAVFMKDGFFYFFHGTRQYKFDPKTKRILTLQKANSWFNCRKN
The test can be described thus: Inhibition of human recombinant MMP1.

Test [5] has as its target Stromelysin-1 (Homo sapiens, UniProt P08254). As to the kind of experiment: Inhibition of human recombinant MMP3.
The target in test [6] is Neutrophil collagenase (Homo sapiens, UniProt P22894). The test can be described thus: Inhibition of human recombinant MMP8.
Chain of Neutrophil collagenase (P22894 whole entry): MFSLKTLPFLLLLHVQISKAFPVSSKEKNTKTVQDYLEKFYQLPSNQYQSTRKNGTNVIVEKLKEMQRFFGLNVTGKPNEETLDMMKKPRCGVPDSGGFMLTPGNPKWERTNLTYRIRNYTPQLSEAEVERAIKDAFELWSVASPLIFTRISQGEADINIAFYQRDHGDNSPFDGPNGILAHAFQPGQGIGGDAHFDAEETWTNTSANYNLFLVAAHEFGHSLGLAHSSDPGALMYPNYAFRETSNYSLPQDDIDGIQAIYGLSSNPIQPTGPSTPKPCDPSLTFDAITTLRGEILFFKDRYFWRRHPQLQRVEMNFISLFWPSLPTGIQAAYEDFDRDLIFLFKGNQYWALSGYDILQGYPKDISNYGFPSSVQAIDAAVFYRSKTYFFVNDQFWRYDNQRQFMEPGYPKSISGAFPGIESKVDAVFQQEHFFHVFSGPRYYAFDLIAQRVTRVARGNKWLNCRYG

Chain of Matrix metalloproteinase-9 (P14780 whole entry): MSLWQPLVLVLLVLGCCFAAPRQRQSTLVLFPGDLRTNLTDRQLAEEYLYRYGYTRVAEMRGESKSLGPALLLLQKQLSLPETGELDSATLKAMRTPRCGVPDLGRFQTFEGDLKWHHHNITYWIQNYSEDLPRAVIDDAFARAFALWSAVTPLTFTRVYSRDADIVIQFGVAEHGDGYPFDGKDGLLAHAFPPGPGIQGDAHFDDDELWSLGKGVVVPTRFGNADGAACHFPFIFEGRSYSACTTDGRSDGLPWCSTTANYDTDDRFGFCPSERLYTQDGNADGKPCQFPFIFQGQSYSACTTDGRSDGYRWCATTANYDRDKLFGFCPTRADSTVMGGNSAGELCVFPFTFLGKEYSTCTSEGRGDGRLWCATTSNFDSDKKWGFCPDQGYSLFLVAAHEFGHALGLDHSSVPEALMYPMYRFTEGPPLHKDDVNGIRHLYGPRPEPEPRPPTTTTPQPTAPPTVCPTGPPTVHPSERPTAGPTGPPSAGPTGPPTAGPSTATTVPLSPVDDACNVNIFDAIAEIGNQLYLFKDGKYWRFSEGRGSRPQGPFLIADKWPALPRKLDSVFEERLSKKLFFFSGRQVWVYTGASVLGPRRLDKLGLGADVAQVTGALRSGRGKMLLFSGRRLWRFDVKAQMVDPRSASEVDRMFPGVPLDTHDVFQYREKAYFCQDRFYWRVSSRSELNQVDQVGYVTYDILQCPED
Chain of Stromelysin-1 (P08254 whole entry): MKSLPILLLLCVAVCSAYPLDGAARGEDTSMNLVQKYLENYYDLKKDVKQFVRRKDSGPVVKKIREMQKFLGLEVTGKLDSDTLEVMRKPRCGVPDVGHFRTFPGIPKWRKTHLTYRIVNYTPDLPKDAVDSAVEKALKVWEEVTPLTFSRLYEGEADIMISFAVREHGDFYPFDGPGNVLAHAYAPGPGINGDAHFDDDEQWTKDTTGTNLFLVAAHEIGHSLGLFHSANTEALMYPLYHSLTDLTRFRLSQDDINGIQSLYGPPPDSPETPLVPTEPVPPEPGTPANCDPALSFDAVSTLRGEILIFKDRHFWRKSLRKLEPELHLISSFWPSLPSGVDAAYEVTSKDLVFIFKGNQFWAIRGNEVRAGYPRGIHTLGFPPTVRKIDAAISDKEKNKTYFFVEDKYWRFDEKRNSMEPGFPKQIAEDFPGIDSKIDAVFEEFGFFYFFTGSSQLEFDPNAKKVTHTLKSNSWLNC
Chain of 72 kDa type IV collagenase (P08253 whole entry): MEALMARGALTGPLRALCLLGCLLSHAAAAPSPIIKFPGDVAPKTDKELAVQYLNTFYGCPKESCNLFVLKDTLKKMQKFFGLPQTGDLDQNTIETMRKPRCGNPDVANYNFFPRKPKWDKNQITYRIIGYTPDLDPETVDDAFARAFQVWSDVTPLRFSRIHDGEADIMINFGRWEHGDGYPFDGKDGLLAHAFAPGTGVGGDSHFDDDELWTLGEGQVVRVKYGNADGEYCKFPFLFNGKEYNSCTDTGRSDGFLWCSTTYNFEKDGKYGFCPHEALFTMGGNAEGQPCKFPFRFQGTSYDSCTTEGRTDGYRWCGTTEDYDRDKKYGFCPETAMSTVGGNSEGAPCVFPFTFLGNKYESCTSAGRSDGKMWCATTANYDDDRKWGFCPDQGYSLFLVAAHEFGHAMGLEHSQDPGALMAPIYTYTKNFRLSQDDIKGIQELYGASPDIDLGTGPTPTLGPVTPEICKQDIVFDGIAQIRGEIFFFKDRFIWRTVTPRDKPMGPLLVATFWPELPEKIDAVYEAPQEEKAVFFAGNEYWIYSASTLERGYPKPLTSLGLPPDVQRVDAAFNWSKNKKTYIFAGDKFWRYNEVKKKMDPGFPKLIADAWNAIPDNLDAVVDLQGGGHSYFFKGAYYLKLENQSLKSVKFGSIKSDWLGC

Turning to `CNC(=O)[C@H](Cc1ccccc1)NC(=O)[C@@H](CC(=O)NO)CC(C)C`, the IC50 (usually the midpoint of a concentration-inhibition curve) was 0.0083 µM in test [1] and 0.00038 µM in test [2].

For the compound `CNC(=O)[C@H](Cc1ccccc1)NC(=O)[C@@H](N)CC(C)C`, the IC50 in test [3], in test [1] and in test [2] was more than 300 µM in each case.

Turning to `CNC(=O)[C@H](Cc1ccccc1)NC(=O)[C@@H](CC(C)C)NC(=O)NO`, the IC50 is more than 300 µM in test [4]; more than 300 µM in test [3]; more than 300 µM in test [5]; more than 300 µM in test [1]; 150 µM in test [6]; 200 µM in test [2].

`CNC(=O)[C@H](Cc1ccccc1)NC(=O)[C@H](CC(=O)NO)CC(C)C`: the results for the IC50 in test [1] and in test [2] were 4.1 µM and 0.15 µM, respectively.

In the case of `CNC(=O)[C@H](Cc1ccccc1)NC(=O)[C@H](CC(C)C)NC(=O)NO`, the IC50 in test [4] was 270 µM; in test [3] it was 60 µM; in test [5], more than 300 µM; in test [1], more than 300 µM; in test [6], 70 µM; in test [2], 20 µM.

Regarding `CNC(=O)[C@H](Cc1ccccc1)NC(=O)[C@H](N)CC(C)C`, the IC50 in test [4], in test [3], in test [5], in test [1], in test [6] and in test [2] was more than 300 µM throughout.

Regarding `COC(=O)[C@H](Cc1ccccc1)NC(=O)[C@H](CC(C)C)NC(=O)OCc1ccccc1` (Cbz-Leu-Phe-OMe), the IC50 in test [4], in test [3], in test [5], in test [1], in test [6] and in test [2] was more than 300 µM each time.
